From ChEMBL document CHEMBL2412964, “Discovery of novel tetrahydro-pyrazolo [4,3-c] pyridines for the treatment of neuropathic pain: synthesis and neuropharmacology” (Eur J Med Chem, 2013)
Active and inactive are the calls of the source.

Experiments:
[1] = tested on: Rattus norvegicus; assay: Antinociceptive activity in ip dosed Wistar rat partial sciatic nerve ligation model assessed as reversal of cold allodynia after 60 mins; format: functional; conditions: 1 h
In short: (§1)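 Wistar rats (200–250 g) with nerve injury, compounds i.p. in 30% v/v PEG 400; dose–response curves in each sensory test (spontaneous pain and cold allodynia as paw withdrawal duration; tactile allodynia and hyperalgesia as withdrawal threshold). ED50 linearly interpolated between doses just above and below 50% response; time of peak effect recorded.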

[2] = tested on: Mus musculus; assay: Anticonvulsant activity in Swiss albino mouse assessed as protection against picrotoxin-induced seizure at 300 mg/kg, ip administered 30 mins prior to picrotoxin-challenge measured after 4 hrs; format: functional, organism-based; parameters: dose 300 mg/kg
In short: (§2)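 Mice, either sex, 20-25 g, given compound i.p. at 30, 100 and 300 mg/kg. Thirty minutes later, picrotoxin 3.15 mg/kg was injected s.c. in 0.01 mL/g body weight. Animals were isolated and watched for 45 min for a threshold convulsion, and protection was scored as its absence. Examined at 0.5 and 4 h. Value reported is the minimum dose active in half or more of the mice (n = 3).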

[3] = tested on: Rattus norvegicus; assay: Antinociceptive activity in ip dosed Wistar rat chronic constriction injury model assessed as reversal of cold allodynia after 60 mins; format: functional; conditions: 1 h; in short: as §1
[4] = tested on: Rattus norvegicus; assay: Antinociceptive activity in ip dosed Wistar rat partial sciatic nerve ligation model assessed as reversal of spontaneous pain response after 30 mins; format: functional; conditions: 0.5 h; in short: as §1
[5] = tested on: Rattus norvegicus; assay: Antinociceptive activity in ip dosed Wistar rat chronic constriction injury model assessed as reversal of tactile allodynia after 60 mins; format: functional; conditions: 1 h; in short: as §1
[6] = tested on: Rattus norvegicus; assay: Antinociceptive activity in Wistar rat chronic constriction injury model assessed as reversal of cold allodynia at 100 mg/kg, ip after 120 mins (reference value: 5.4 +/- 1.9%); format: functional; conditions: route intraperitoneal
[7] = tested on: Rattus norvegicus; assay: Antinociceptive activity in Wistar rat chronic constriction injury model assessed as reversal of spontaneous pain response at 100 mg/kg, ip after 30 mins (reference value: 8.9 +/- 4.6%); format: functional; conditions: route intraperitoneal
[8] = tested on: Rattus norvegicus; assay: Antinociceptive activity in Wistar rat chronic constriction injury model assessed as reversal of spontaneous pain response at 100 mg/kg, ip after 120 mins (reference value: 4.5 +/- 0.2%); format: functional; conditions: route intraperitoneal
[9] = biological target: T1, Cannabinoid receptor 2 (Rattus norvegicus, UniProt Q9QZN9); assay: Displacement of [3H]CP55940 from CB2 receptor in rat spleen homogenate after 90 mins; format: tissue-based
T1 sequence (Q9QZN9 whole entry): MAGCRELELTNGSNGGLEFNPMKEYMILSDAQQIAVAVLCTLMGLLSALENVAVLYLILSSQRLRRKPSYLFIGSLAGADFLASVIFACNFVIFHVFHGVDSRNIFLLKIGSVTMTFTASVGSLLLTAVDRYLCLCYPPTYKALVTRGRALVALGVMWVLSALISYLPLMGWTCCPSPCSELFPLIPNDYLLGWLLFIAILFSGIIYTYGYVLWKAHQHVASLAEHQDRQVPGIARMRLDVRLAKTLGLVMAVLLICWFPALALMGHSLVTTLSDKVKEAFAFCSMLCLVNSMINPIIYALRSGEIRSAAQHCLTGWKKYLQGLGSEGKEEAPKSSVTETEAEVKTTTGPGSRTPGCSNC
In short: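 Rat brain (CB1) or spleen (CB2) membranes, homogenized in tris/NaCl/MgCl2 pH 7.4, competed against 0.5 nM [3H]CP55940 in 50 mM Tris-HCl, 2 mM EDTA, 5 mM MgCl2, 0.2 mg/mL BSA, pH 7.4; 90 min incubation. Nonspecific binding with 1 µM WIN (CB1) or 1 µM SR144528 (CB2); triplicates averaged.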

[10] = tested on: Rattus norvegicus; assay: Antinociceptive activity in Wistar rat chronic constriction injury model assessed as reversal of tactile allodynia at 100 mg/kg, ip after 30 mins (reference value: 3.4 +/- 0.8%); format: functional; conditions: route intraperitoneal
[11] = tested on: Rattus norvegicus; assay: Antinociceptive activity in Wistar rat partial sciatic nerve ligation model assessed as reversal of cold allodynia at 100 mg/kg, ip after 30 mins (reference value: 4.1 +/- 1.0%); format: functional; conditions: route intraperitoneal
[12] = tested on: Rattus norvegicus; assay: Antinociceptive activity in Wistar rat partial sciatic nerve ligation model assessed as reversal of tactile allodynia at 100 mg/kg, ip after 30 mins (reference value: 7.7 +/- 0.7%); format: functional; conditions: route intraperitoneal
[13] = tested on: Mus musculus; assay: Neurotoxicity in Swiss albino mouse assessed as minimal motor impairment at 300 mg/kg after 0.5 hrs by rotarod test; format: toxicity, organism-based; parameters: dose 300 mg/kg; conditions: in vivo
In short: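 Swiss albino mice of either sex, 20-25 g, dosed at 30, 100 and 300 mg/kg, three per group. Minimal motor impairment scored by rotarod at 0.5 and 4.0 h after dosing. Reported value is the lowest dose giving impairment in half or more of the mice.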

[14] = tested on: Rattus norvegicus; assay: Antinociceptive activity in ip dosed Wistar rat chronic constriction injury model assessed as reversal of mechanical allodynia after 60 mins; format: functional; conditions: 1 h; in short: as §1
[15] = tested on: Rattus norvegicus; assay: Antinociceptive activity in Wistar rat chronic constriction injury model assessed as reversal of spontaneous pain response at 100 mg/kg, ip after 60 mins (reference value: 4.6 +/- 0.6%); format: functional; conditions: route intraperitoneal
[16] = tested on: Rattus norvegicus; assay: Antinociceptive activity in Wistar rat chronic constriction injury model assessed as reversal of cold allodynia at 100 mg/kg, ip after 30 mins (reference value: 0.6 +/- 2.7%); format: functional; conditions: route intraperitoneal
[17] = tested on: Rattus norvegicus; assay: Antinociceptive activity in Wistar rat partial sciatic nerve ligation model assessed as reversal of mechanical allodynia at 100 mg/kg, ip after 60 mins (reference value: 2.8 +/- 0.3%); format: functional; conditions: route intraperitoneal
[18] = tested on: Rattus norvegicus; assay: Antinociceptive activity in Wistar rat partial sciatic nerve ligation model assessed as reversal of mechanical allodynia at 100 mg/kg, ip after 120 mins (reference value: 2.9 +/- 0.3%); format: functional; conditions: route intraperitoneal
[19] = tested on: Rattus norvegicus; assay: Antinociceptive activity in ip dosed Wistar rat chronic constriction injury model assessed as reversal of spontaneous pain response after 60 mins; format: functional; conditions: 1 h; in short: as §1
[20] = tested on: Rattus norvegicus; assay: Antinociceptive activity in Wistar rat chronic constriction injury model assessed as reversal of mechanical allodynia at 100 mg/kg, ip after 120 mins (reference value: 5.3 +/- 0.5%); format: functional; conditions: route intraperitoneal
[21] = tested on: Rattus norvegicus; assay: Antinociceptive activity in Wistar rat chronic constriction injury model assessed as reversal of mechanical allodynia at 100 mg/kg, ip after 30 mins (reference value: 4.7 +/- 2.1%); format: functional; conditions: route intraperitoneal
[22] = tested on: Rattus norvegicus; assay: Antinociceptive activity in ip dosed Wistar rat partial sciatic nerve ligation model assessed as reversal of tactile allodynia after 30 mins; format: functional; conditions: 0.5 h; in short: as §1
[23] = tested on: Rattus norvegicus; assay: Antinociceptive activity in ip dosed Wistar rat chronic constriction injury model assessed as reversal of tactile allodynia after 30 mins; format: functional; conditions: 0.5 h; in short: as §1
[24] = tested on: Mus musculus; assay: Anticonvulsant activity in ip dosed Swiss albino mouse assessed as protection against picrotoxin-induced seizure administered 30 mins prior to picrotoxin-challenge measured after 4 hrs; format: functional; conditions: read-out: MED; in short: as §2
[25] = tested on: Rattus norvegicus; assay: Antinociceptive activity in ip dosed Wistar rat chronic constriction injury model assessed as reversal of mechanical allodynia after 30 mins; format: functional; conditions: 0.5 h; in short: as §1
[26] = tested on: Rattus norvegicus; assay: Antinociceptive activity in ip dosed Wistar rat partial sciatic nerve ligation model assessed as reversal of tactile allodynia after 60 mins; format: functional; conditions: 1 h; in short: as §1
[27] = tested on: Rattus norvegicus; assay: Antinociceptive activity in ip dosed Wistar rat partial sciatic nerve ligation model assessed as reversal of cold allodynia after 30 mins; format: functional; conditions: 0.5 h; in short: as §1
[28] = tested on: Rattus norvegicus; assay: Antinociceptive activity in ip dosed Wistar rat chronic constriction injury model assessed as reversal of spontaneous pain response after 30 mins; format: functional; conditions: 0.5 h; in short: as §1
[29] = tested on: Rattus norvegicus; assay: Antinociceptive activity in ip dosed Wistar rat chronic constriction injury model assessed as reversal of cold allodynia after 30 mins; format: functional; conditions: 0.5 h; in short: as §1

Row | Structure (SMILES) | ED50 [1] [mg/kg] | ED50 [3] [mg/kg] | ED50 [4] [mg/kg] | Activity [6] [%] | Activity [7] [%] | Activity [8] [%] | IC50 [9] [nM] | Activity [10] [%] | Activity [11] [%] | Activity [12] [%] | Activity [13] | ED50 [14] [mg/kg] | Activity [15] [%] | Activity [16] [%] | Activity [17] [%] | Activity [18] [%] | ED50 [19] [mg/kg] | Activity [20] [%] | Activity [21] [%] | ED50 [23] [mg/kg] | further results
1 | CCN1CCc2c(c(C(C)(C)C)nn2C(=O)Nc2ccc(C)cc2C)C1 | 44.4 | 29.8 | 7.4 | 40.4 | 85.4 | 89.5 | > 1000 | 69.7 | 62.1 | 61.6 | Non-toxic | 25.7 | 90.9 | 53.9 | 56.3 | 46.3 | 15.5 | 67.5 | 93.8 |  | Activity [2]: inactive; ED50 [5]: 23.4 mg/kg
2 | CCN1CCc2c(c(C(C)(C)C)nn2C(=O)Nc2c(C)cccc2C)C1 | 65.8 | 37.4 | 8.1 | 18.8 | 95 | 88.5 | > 1000 | 90.1 | 58.3 | 89.4 | Non-toxic | 38.3 | 90.7 | 61.4 | 57.7 | 50 | 10.4 | 78.9 | 69.4 | 21.7 | ED50 [22]: 24.9 mg/kg; minimal effective dose [24]: 100 mg/kg
3 | CCN1CCc2c(c(C(C)(C)C)nn2C(=O)Nc2ccc(Br)cc2)C1 |  |  | 29 | 56.9 | 90.6 | 83.2 | > 1000 | 66.7 | 55.4 | 61.6 | Non-toxic |  | 85.9 | 73 | 53.6 | 41.1 |  | 65.3 | 81.9 | 23.8 | ED50 [25]: 37.3 mg/kg; ED50 [26]: 37.5 mg/kg; ED50 [27]: 68 mg/kg; ED50 [28]: 27.3 mg/kg; ED50 [29]: 41.4 mg/kg; minimal effective dose [24]: 100 mg/kg
